Measurements as given in ChEMBL document CHEMBL1221214, “Cytosporone B is an agonist for nuclear orphan receptor Nur77” (Nat Chem Biol, 2008).
In brackets after ≈: the same amount, converted by molar mass. Activity calls are given as the source filed them. The rule behind the calls is not given here.

Columns and labels:
[1] = molecular target: T1, Nuclear receptor subfamily 4immunitygroup A member 1 (Homo sapiens, UniProt P22736); assay: Agonist activity at nuclear orphan receptor Nur77 expressed in human BGC823 cells co-transfected with pLuc-2900 containing Nr4a1 promoter assessed as transcriptional activity; assay type: functional, cell-based; details: BGC-823
T1 sequence (P22736 whole entry): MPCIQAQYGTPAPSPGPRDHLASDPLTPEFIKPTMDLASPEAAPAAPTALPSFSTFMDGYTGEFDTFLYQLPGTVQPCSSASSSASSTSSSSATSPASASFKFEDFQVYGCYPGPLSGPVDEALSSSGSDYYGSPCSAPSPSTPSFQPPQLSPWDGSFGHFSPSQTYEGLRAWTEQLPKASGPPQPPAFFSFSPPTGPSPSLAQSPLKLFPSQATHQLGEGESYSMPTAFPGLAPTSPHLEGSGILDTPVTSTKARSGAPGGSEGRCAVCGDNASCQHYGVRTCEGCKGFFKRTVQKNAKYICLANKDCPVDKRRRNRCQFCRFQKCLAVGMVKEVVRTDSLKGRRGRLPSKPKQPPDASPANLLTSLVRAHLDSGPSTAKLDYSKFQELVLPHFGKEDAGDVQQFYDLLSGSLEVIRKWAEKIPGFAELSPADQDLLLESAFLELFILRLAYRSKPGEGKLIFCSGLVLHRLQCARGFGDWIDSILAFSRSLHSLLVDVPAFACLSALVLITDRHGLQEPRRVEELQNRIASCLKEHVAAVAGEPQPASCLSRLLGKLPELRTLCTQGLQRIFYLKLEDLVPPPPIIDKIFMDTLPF

[2] = molecular target: T1, Nuclear receptor subfamily 4immunitygroup A member 1; assay: Binding affinity to GST-tagged nuclear orphan receptor Nur77 at 25 degC by fluorescence quenching analysis
In short: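 GST-Nur77 intrinsic fluorescence (emission maximum 336 nm) monitored while increasing Csn-B amounts were added; inner-filter contribution estimated with GST alone and subtracted to give corrected quenching curves.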

BGC-823 [3] = assay: Induction of mitochondrial translocation of Nur77 from nucleus in human BGC823 cells transfected with GFP-Nur77 at 5 ug/ml after 12 hrs using immunostained with anti-Hsp60 by confocal microscopy; assay type: functional, cell-based
In short: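 BGC-823 cells transfected with GFP-Nur77, treated at 5 μg ml-1 for 12 h, immunostained with anti-Hsp60 and Texas Red secondary antibody, and imaged by confocal microscopy for mitochondrial localization.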

[4] = molecular target: T1, Nuclear receptor subfamily 4immunitygroup A member 1; assay: Agonist activity at Nur77 expressed in human BGC823 cells assessed as Nr4a1mRNA expression by real-time PCR; assay type: functional, cell-based; details: BGC-823
HepG2 = assay: Antiproliferative activity against human HepG2 cells assessed as number of viable cells after 72 hrs by MTT assay; assay type: functional, cell-based
[5] = molecular target: T1, Nuclear receptor subfamily 4immunitygroup A member 1; assay: Agonist activity at nuclear orphan receptor Nur77 expressed in human BGC823 cells co-transfected with fused GAL4-Nur77 assessed as transactivation after 12 hrs by luciferase reporter gene assay; assay type: functional, cell-based, BGC-823
[6] = molecular target: T1, Nuclear receptor subfamily 4immunitygroup A member 1; assay: Agonist activity at nuclear orphan receptor Nur77 expressed in human BGC823 cells co-transfected with pLuc-500 containing Nr4a1 promoter assessed as transcriptional activity; assay type: functional, cell-based; details: BGC-823
[7] = molecular target: Nuclear receptor subfamily 4 group A member 1 (Mus musculus) (UniProt P12813); assay: Agonist activity at Nur77 in wild-type mouse C57BL/6 assessed as phosphofructokinase mRNA at 50 mg/kg, ip after 300 mins by real-time PCR analysis; assay type: functional, organism-based; set-up: dose 50 mg/kg
Nuclear receptor subfamily 4 group A member 1 (Mus musculus), sequence (P12813 whole entry, the tested form may be a part): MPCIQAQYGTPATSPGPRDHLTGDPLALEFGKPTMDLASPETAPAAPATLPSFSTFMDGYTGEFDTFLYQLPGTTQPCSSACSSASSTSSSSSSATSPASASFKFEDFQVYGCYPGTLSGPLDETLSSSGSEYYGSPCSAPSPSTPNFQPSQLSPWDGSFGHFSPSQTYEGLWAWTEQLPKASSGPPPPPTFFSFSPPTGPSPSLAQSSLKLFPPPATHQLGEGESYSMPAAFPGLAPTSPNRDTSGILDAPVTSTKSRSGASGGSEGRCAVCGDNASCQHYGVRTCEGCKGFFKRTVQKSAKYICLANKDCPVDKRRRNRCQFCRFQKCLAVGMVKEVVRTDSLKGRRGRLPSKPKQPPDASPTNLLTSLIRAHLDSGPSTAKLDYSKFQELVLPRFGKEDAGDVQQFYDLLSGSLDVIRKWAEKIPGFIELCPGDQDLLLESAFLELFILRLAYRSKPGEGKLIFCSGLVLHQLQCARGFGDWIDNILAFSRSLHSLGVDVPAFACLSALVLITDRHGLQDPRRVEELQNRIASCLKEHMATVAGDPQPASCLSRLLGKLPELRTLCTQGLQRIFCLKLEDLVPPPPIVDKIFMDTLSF

BGC-823 [8] = assay: Induction of Nur77 mediated apoptosis in human BGC823 cells transfected with si-Nur77 at 5 uM after 48 hrs by flow cytometry assay; assay type: functional; details: in the assay text read “5 ug/ml” for “5 uM”
In short: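 BGC-823 gastric cancer cells, transfected or not with Nur77 siRNA or scrambled control siRNA, then exposed to 5 μg ml-1 for 48 h. Apoptotic cells were counted by flow cytometry.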

[9] = molecular target: Nuclear receptor subfamily 4 group A member 1 (Mus musculus) (UniProt P12813); assay: Agonist activity at Nur77 in wild-type mouse C57BL/6 assessed as glucose-6-phosphatase mRNA at 50 mg/kg, ip within 30 mins by real-time PCR analysis relative to control; assay type: functional, organism-based; set-up: dose 50 mg/kg
BGC-823 [10] = assay: Induction of Nur77 mediated apoptosis in human BGC823 cells at 5 ug/ml after 48 hrs by flow cytometry assay
Saccharomyces cerevisiae = assay: Antimicrobial activity against Saccharomyces cerevisiae; assay type: functional, organism-based
BGC-823 [11] = assay: Induction of Nur77 mediated apoptosis in human BGC823 cells assessed as cytochrome C release from mitochondria at 5 uM after 24 hrs by Western blotting analysis; assay type: functional, cell-based
BGC-823 [12] = assay: Antitumor activity against human BGC823 cells expressing Nur77-WT xenografted in athymic nude mouse BALB/c assessed as tumor weight 13 mg/kg, ip twice a week after 4 weeks; assay type: functional, organism-based; set-up: dose 13 mg/kg
In short: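 BALB/c athymic nude mice (~16 g, 4 weeks old, 28 °C, sterile housing) inoculated subcutaneously with 0.05 ml BGC-823 cell suspension (wild-type, si-Nur77 or si-Ctrl sublines; 2.5×10^10 l-1), n = 6; after 1 week, Csn-B 13 mg kg-1 ip twice weekly or DMSO; tumors weighed at 4 weeks; means ± s.d., two-tailed t-test.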

BGC-823 [13] = assay: Induction of Nur77 mediated apoptosis in human BGC823 cells assessed as nuclear DNA condensation by flow cytometry assay; assay type: functional, cell-based
[14] = tested on: Mycobacterium tuberculosis; assay: Antimicrobial activity against Mycobacterium tuberculosis; assay type: functional, organism-based
[15] = molecular target: T1, Nuclear receptor subfamily 4immunitygroup A member 1; assay: Agonist activity at nuclear orphan receptor Nur77 expressed in human BGC823 cells co-transfected with fused GAL4-Y453A assessed as transactivation after 12 hrs by luciferase reporter gene assay; assay type: functional, cell-based; details: BGC-823
[16] = molecular target: T1, Nuclear receptor subfamily 4immunitygroup A member 1; assay: Binding affinity to NuR77-LBD receptor expressed in human BGC823 cells; assay type: cell-based, BGC-823
[17] = molecular target: T1, Nuclear receptor subfamily 4immunitygroup A member 1; assay: Agonist activity at nuclear orphan receptor Nur77 in human BGC823 cells bearing beta-galactosidase expression vector assessed as transcriptional activation of retinoic acid receptor response element after 12 hrs by luciferase assay; assay type: functional, cell-based; details: BGC-823
BGC-823 [18] = assay: Induction of Nur77 mediated apoptosis in human BGC823 cells assessed as cytochrome C release […] at 5 uM after 24 hrs by Western blotting analysis; assay type: functional, cell-based
[19] = molecular target: T1, Nuclear receptor subfamily 4immunitygroup A member 1; assay: Agonist activity at nuclear orphan receptor Nur77 expressed in human BGC823 cells co-transfected with fused GAL4-LBD assessed as transactivation after 12 hrs by luciferase reporter gene assay; assay type: functional, cell-based, BGC-823
[20] = molecular target: Nuclear receptor subfamily 4 group A member 1 (Mus musculus) (UniProt P12813); assay: Agonist activity at Nur77 in insulin treated mouse C57BL/6 assessed as glucose-6-phosphatase mRNA after 60 mins by real-time PCR relative to control; assay type: functional
Staphylococcus aureus = assay: Antimicrobial activity against Staphylococcus aureus; assay type: functional, organism-based
Mus musculus = assay: Increase in blood glucose level in wild-type mouse C57BL/6 at 50 mg/kg, ip within 30 mins; assay type: functional; details: route intraperitoneal
In short: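 C57BL/6 mice (wild-type or Nr4a1-/-, six weeks old) fasted 16 h with water, then given 50 mg kg-1 intraperitoneally. DMSO (50 μl) or injection without vehicle served as controls. Tail-vein blood glucose was read by glucometer at 15, 30, 60, 90, 120, 180 and 300 min. Means ± s.e.m.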

[21] = Antiproliferative activity against human H1299 cells assessed as number of viable cells after 72 hrs by MTT assay; assay type: functional, NCI-H1299
[22] = molecular target: T1, Nuclear receptor subfamily 4immunitygroup A member 1; assay: Induction of SRC2-enhanced Nur77 transactivational activity in human BGC823 cells after 12 hrs by luciferase/beta-galactosidase reporter assay; assay type: cell-based; details: BGC-823
In short: (§1)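 BGC-823 cells cotransfected with or without SRC-1, SRC-2 or SRC-3, plus NurRE-luciferase reporter and β-galactosidase, then treated for 12 h at a range of concentrations. Fold induction is each luciferase activity relative to non-SRC transfection at the same concentration.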

BGC-823 [23] = assay: Induction of SRC3 recruitment to NurRE in human BGC823 cells after 12 hrs by luciferase/beta-galactosidase reporter assay; assay type: functional, cell-based; in short: as §1
[24] = molecular target: Nuclear receptor subfamily 4 group A member 1 (Mus musculus) (UniProt P12813); assay: Agonist activity at Nur77 in wild-type mouse C57BL/6 assessed as hexokinase gene at 50 mg/kg, ip within 30 to 300 mins by real-time PCR analysis; assay type: functional, organism-based; set-up: dose 50 mg/kg
[25] = molecular target: T1, Nuclear receptor subfamily 4immunitygroup A member 1; assay: Binding affinity to nuclear orphan receptor Nur77-ligand binding domain at 5 Um by fluorescence quenching analysis
[26] = molecular target: Nuclear receptor subfamily 4 group A member 1 (Mus musculus) (UniProt P12813); assay: Agonist activity at Nur77 in wild-type mouse assessed as transcriptional activation of luciferase reporter gene relative to control; assay type: functional
In short: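 Nur77, NurRE-luciferase reporter and β-galactosidase combined with in vivo transfection reagent and injected into tail vein of wild-type or Nr4a1-/- C57BL/6 mice (n = 5/group); 5 h later DMSO (50 μl) or Csn-B 50 mg kg-1 ip; liver lysate luciferase read 24 h post-injection; means ± s.e.m.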

## CCCCCCCC(=O)c1c(O)cc(O)cc1CC(=O)OCC [CYTOSPORONE B]
[1]
  Activity: Active
[2]
  Activity: Active
BGC-823 [3]
  Activity: Active
[4]
  Activity: Active
HepG2
  Activity: Active
[5]
  EC50: 0.278 nM
[6]
  Activity: inactive
[7]
  Activity: inactive
BGC-823 [8]
  Activity: 20.1%
[9]
  Activity: Active
BGC-823 [10]
  Activity: 63.5%
Saccharomyces cerevisiae
  IC50: 1.56 µg/mL (≈ 4.84 µM)
BGC-823 [11]
  Activity: Active
BGC-823 [12]
  Activity: Active
BGC-823 [13]
  Activity: Active
[14]
  IC50: 250 µg/mL (≈ 775 µM)
[15]
  Activity: inactive
[16]
  Kd: 1510 nM
[17]
  Activity: inactive
BGC-823 [18]
  Activity: Active
[19]
  EC50: 0.115 nM
[20]
  fold change (FC): 6.23
Staphylococcus aureus
  IC50: 12.5 µg/mL (≈ 38.8 µM)
Mus musculus
  Activity: 11.4 mM
[21]
  inhibition (INH): >=40%
[22]
  Activity: Dose-dependent effect
BGC-823 [23]
  Activity: inactive
[24]
  Activity: inactive
[25]
  Activity: Active
[26]
  fold change (FC): 5
